Usually MIC stands for the lowest concentration found to suppress growth. By HC50 is commonly meant the concentration giving 50% haemolysis.

Data on eleven molecules can be found in ChEMBL document CHEMBL1765053, “Synthetic mimics of antimicrobial peptides from triaryl scaffolds” (J Med Chem, 2011).

Values after ≈ are worked out from the molar mass of the structure shown.

One series deals with Klebsiella pneumoniae. Description: Antibacterial activity against Klebsiella pneumoniae ATCC 13883 after 18 hrs by microbroth dilution method. The conditions noted are these: ATCC 13883, 18 h. The class given is functional. In a few lines: (§1)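 Hancock modification of CLSI broth microdilution, adjusted to limit compound adsorption to surfaces and precipitation. Bacteria grown overnight in Mueller-Hinton broth at 37 °C. Compounds tested as di-TFA salts or diamine, from DMSO/Hancock solution (0.01% acetic acid, 0.2% BSA) 2-fold stocks diluted 10-fold into culture. Final 100 to 0.05 μg/mL, duplicate. Growth read as OD600 after 18 h at 37 °C. MIC taken as >90% growth inhibition.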
A general note: In broth dilution the organism is exposed to a series of concentrations in liquid medium.

A further series has as its system Staphylococcus aureus. Description: Antibacterial activity against Staphylococcus aureus ATCC 27660 after 18 hrs by microbroth dilution method. The class given is functional. The following applies: ATCC 27660, 18 h. The method in brief:
as §1

Another series relates to Escherichia coli. The series can be described thus: Antibacterial activity against Escherichia coli ATCC 25922 after 18 hrs by microbroth dilution method. The format is functional. The conditions noted are these: ATCC 25922, 18 h. The method in brief:
as §1

Series [1] in a line: Toxicity in human RBC assessed as hemolysis after 1 hr. The format is cell-based, Erythrocyte. The following applies: human red blood cells (RBC). In a few lines:
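RBCs spun down from human whole blood and diluted in TBS to a 0.22% stock suspension. Serial 1:2 dilutions of compound in water added, highest final 1000 μg/mL. Shaken 1 h at 37 °C, then centrifuged 3000 rpm for 5 min. Supernatant diluted into water and released hemoglobin quantified. HC50 is the lowest concentration lysing 50% of RBCs.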

Consider `NCCC(=O)Nc1ccc(C(F)(F)F)cc1-c1ccc(-c2cc(C(F)(F)F)ccc2NC(=O)CCN)nn1.O=C(O)C(F)(F)F.O=C(O)C(F)(F)F`, for which the figures for the MIC against Klebsiella pneumoniae, with Staphylococcus aureus and in the series on Escherichia coli were 50 µg/mL, 25 µg/mL and 50 µg/mL, respectively. Moreover, the HC50 at 1 h in series [1] was 191 µg/mL.

As to `NCCC(=O)Nc1ccc(C(F)(F)F)cc1-c1ccc(-c2cc(C(F)(F)F)ccc2NC(=O)CCN)nc1.O=C(O)C(F)(F)F.O=C(O)C(F)(F)F`, the MIC in the series with Klebsiella pneumoniae is more than 100 µg/mL; in the series on Staphylococcus aureus it was 25 µg/mL; with Escherichia coli it was 50 µg/mL. In addition, the HC50 at 1 h in series [1] is 356 µg/mL.

For `CC(C)(C)c1ccc(NC(=O)CCN)c(-c2ccc(-c3cc(C(C)(C)C)ccc3NC(=O)CCN)nn2)c1.O=C(O)C(F)(F)F.O=C(O)C(F)(F)F`, the values for the minimal inhibitory concentration (MIC) against Klebsiella pneumoniae, against Staphylococcus aureus and in the series on Escherichia coli were 100 µg/mL, 12.5 µg/mL and 50 µg/mL, respectively. Also, the HC50 at 1 h in series [1] was 82.5 µg/mL.

As to `NCCC(=O)Nc1ccccc1-c1ccc(-c2ccccc2NC(=O)CCN)nn1.O=C(O)C(F)(F)F.O=C(O)C(F)(F)F`, the MIC is more than 50 µg/mL against Klebsiella pneumoniae, 50 µg/mL against Staphylococcus aureus and 50 µg/mL in the series on Escherichia coli. Moreover, the 50% haemolytic concentration (HC50) at 1 h in series [1] is more than 1000 µg/mL.

In the case of `CC(C)(C)c1ccc(NC(=O)CCCCN)c(-c2ccc(-c3cc(C(C)(C)C)ccc3NC(=O)CCCCN)cc2)c1.O=C(O)C(F)(F)F.O=C(O)C(F)(F)F`, the MIC against Klebsiella pneumoniae was 12.5 µg/mL; in the series on Staphylococcus aureus, 3.13 µg/mL; in the series with Escherichia coli, 6.25 µg/mL. Further, the concentration for 50% haemolysis (HC50) at 1 h in series [1] is 34.5 µg/mL.

With `CC(C)(C)c1ccc(NC(=O)CCN)c(-c2ccc(-c3cc(C(C)(C)C)ccc3NC(=O)CCN)cc2)c1.O=C(O)C(F)(F)F.O=C(O)C(F)(F)F`, the MIC in the series on Klebsiella pneumoniae was 12.5 µg/mL; in the series with Staphylococcus aureus, 3.13 µg/mL; against Escherichia coli, 6.25 µg/mL. In addition, the HC50 at 1 h in series [1] turned out to be 6.46 µg/mL.

Regarding `CC(C)(C)c1ccc(NC(=O)CCCCNC(=N)N)c(-c2ccc(-c3cc(C(C)(C)C)ccc3NC(=O)CCCCNC(=N)N)cc2)c1.O=C(O)C(F)(F)F.O=C(O)C(F)(F)F`, the minimum inhibitory concentration (MIC) with Klebsiella pneumoniae is 12.5 µg/mL; in the series on Staphylococcus aureus, 0.78 µg/mL; against Escherichia coli it was 6.25 µg/mL. For the same molecule, the HC50 at 1 h in series [1] amounted to 12.8 µg/mL.

In the case of `NCCC(=O)Nc1ccc(C(F)(F)F)cc1-c1ccc(-c2cc(C(F)(F)F)ccc2NC(=O)CCN)cc1.O=C(O)C(F)(F)F.O=C(O)C(F)(F)F`, the minimal inhibitory concentration (MIC) with Klebsiella pneumoniae was determined as 25 µg/mL; in the series with Staphylococcus aureus it was 3.13 µg/mL; in the series on Escherichia coli, 12.5 µg/mL. In addition, in series [1], the HC50 at 1 h came out at 36.5 µg/mL.

Consider `CC(C)(C)c1ccc(NC(=O)CCN)c(-c2ccc(-c3cc(C(C)(C)C)ccc3NC(=O)CCN)nc2)c1.O=C(O)C(F)(F)F.O=C(O)C(F)(F)F`, for which the values for the MIC against Klebsiella pneumoniae, with Staphylococcus aureus and against Escherichia coli were 25 µg/mL, 12.5 µg/mL and 12.5 µg/mL, respectively. Further, in series [1], the HC50 at 1 h is 39 µg/mL.

As to “H-GIGKFLKKAKKFGKAFVKILKK-NH2 [PEXIGANAN]”, the figures for the MIC in the series with Staphylococcus aureus and in the series on Escherichia coli were 8 µg/mL and 16 µg/mL, respectively. Moreover, in series [1], the HC50 at 1 h is 120 µg/mL.

For the molecule `CC(C)(C)c1ccc(NC(=O)CCCCN)c(-c2ccc(-c3cc(C(C)(C)C)ccc3NC(=O)CCCCN)nn2)c1`, the results for the MIC in the series on Klebsiella pneumoniae, with Staphylococcus aureus and against Escherichia coli were 25 µg/mL (≈ 43.6 µM), 12.5 µg/mL (≈ 21.8 µM) and 25 µg/mL (≈ 43.6 µM), respectively.
